One molecule from ChEMBL document CHEMBL1132360, “N-Substituted (2,3-dihydro-1,4-benzodioxin-2-yl)methylamine derivatives as D(2) antagonists/5-HT(1A) partial agonists with potential as atypical antipsychotic agents” (J Med Chem, 1999) can be followed below.

Structures are written as SMILES.

Usually Ki stands for a measure of affinity in units of concentration, obtained from inhibition or displacement. A lower Ki goes with higher affinity. As usually defined, the ED50 is the dose at which the effect has come halfway, by size or by number of responders. Low values mean greater potency, high ones weaker potency.

The nature of assay [1]: The compound was tested for binding affinity against MCB receptor.
Assay [2] deals with 5-hydroxytryptamine receptor 1B (Sus scrofa, UniProt P79399). Description: The compound was tested for binding affinity against 5-hydroxytryptamine 1B receptor. An outline of the steps:
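Pig caudate membranes washed at 37 °C to remove endogenous 5-HT, in 50 mM Tris-HCl pH 7.7. Incubated 45 min at 25 °C with 4 nM [3H]sumatriptan plus CaCl2, pargyline and ascorbate, test agent at 10^-6 M; 10 μM 5-HT for nonspecific binding. Filtration, scintillation counting; percent displacement of specific binding.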

The target of assay [3] is D(1A) dopamine receptor (Homo sapiens, UniProt P21728). The assay is described as follows: The compound was tested for binding affinity against human Dopamine receptor D1.
Assay [4] addresses D(2) dopamine receptor (Homo sapiens, UniProt P14416). The assay is described as follows: The compound was tested for binding affinity against human Dopamine receptor D2L.
Assay [5] concerns the target Serotonin 4 (5-HT4) receptor (Sus scrofa, UniProt Q6Q253). Description: The compound was tested for binding affinity against 5-hydroxytryptamine 4 receptor.
Assay [6] concerns the target T1, 5-hydroxytryptamine receptor 1A (Rattus norvegicus, UniProt P19327).
T1 sequence (P19327 whole entry): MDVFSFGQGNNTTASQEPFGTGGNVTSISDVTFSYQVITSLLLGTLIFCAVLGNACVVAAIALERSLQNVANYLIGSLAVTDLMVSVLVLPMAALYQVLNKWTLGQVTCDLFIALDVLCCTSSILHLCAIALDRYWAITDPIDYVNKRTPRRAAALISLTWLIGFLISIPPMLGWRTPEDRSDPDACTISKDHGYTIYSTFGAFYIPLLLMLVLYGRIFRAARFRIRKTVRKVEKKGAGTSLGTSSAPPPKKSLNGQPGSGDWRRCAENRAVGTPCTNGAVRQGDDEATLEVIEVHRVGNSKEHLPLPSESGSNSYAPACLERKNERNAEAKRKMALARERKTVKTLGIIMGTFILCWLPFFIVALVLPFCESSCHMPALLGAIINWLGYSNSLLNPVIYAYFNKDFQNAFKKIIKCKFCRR
The assay is described as follows: Binding affinity towards 5-hydroxytryptamine 1A receptor from rat brain using [3H]-8-OH-DPAT as radioligand.

Assay [7] concerns Mus musculus. The assay is described as follows: Antagonistic activity against apomorphine induced climbing in the mouse after po administration. The format is functional. An outline of the steps: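 Male CD1 mice (20–25 g), groups of 10, dosed po with compound or vehicle ([…]) at set times before apomorphine 0.88 mg/kg sc. Each mouse placed in an inverted open-ended wire cage; climbing scored 0–2 at 10 and 20 min after apomorphine.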

The target in assay [8] is 5-hydroxytryptamine receptor 6 (Rattus norvegicus, UniProt P31388). Description: The compound was tested for binding affinity against 5-hydroxytryptamine 6 receptor.
The test system of assay [9] is Rattus norvegicus. The assay is described as follows: The compound was tested in vivo for induction of catalepsy in rat after ip administration. The class given is functional. An outline of the steps:
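Male rats (130–190 g), groups of five, injected ip with compound solution (1 mL/kg). Catalepsy assessed at three times by placing each paw on a 45 mm rubber bung; a paw held 15 s scores 1 (group maximum 20 = 100%). ED50 from percent catalepsy at the final reading, by adapted Litchfield–Wilcoxon.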

5-hydroxytryptamine receptor 6, sequence (P31388 whole entry): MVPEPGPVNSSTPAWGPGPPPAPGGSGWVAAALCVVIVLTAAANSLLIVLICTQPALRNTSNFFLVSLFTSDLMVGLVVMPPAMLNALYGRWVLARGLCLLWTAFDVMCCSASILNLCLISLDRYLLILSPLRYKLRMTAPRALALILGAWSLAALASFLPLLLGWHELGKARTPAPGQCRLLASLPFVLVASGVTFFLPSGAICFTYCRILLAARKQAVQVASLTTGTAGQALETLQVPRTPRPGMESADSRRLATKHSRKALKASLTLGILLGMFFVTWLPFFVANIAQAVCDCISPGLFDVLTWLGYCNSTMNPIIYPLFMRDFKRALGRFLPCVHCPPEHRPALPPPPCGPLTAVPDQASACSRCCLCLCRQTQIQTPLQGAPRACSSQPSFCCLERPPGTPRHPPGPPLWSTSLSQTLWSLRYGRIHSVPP
D(1A) dopamine receptor, sequence (P21728 whole entry): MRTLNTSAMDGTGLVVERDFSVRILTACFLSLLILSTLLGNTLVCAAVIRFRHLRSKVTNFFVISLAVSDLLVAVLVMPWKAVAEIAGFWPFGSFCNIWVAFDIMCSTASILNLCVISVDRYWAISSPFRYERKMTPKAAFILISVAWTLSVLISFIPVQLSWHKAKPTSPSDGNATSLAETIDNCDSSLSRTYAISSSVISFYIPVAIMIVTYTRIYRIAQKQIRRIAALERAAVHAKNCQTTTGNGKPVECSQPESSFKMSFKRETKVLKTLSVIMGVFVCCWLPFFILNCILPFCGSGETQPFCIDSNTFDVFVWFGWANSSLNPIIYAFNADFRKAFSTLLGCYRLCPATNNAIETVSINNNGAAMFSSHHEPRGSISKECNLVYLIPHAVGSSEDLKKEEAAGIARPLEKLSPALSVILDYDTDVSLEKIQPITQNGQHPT
D(2) dopamine receptor, sequence (P14416 whole entry): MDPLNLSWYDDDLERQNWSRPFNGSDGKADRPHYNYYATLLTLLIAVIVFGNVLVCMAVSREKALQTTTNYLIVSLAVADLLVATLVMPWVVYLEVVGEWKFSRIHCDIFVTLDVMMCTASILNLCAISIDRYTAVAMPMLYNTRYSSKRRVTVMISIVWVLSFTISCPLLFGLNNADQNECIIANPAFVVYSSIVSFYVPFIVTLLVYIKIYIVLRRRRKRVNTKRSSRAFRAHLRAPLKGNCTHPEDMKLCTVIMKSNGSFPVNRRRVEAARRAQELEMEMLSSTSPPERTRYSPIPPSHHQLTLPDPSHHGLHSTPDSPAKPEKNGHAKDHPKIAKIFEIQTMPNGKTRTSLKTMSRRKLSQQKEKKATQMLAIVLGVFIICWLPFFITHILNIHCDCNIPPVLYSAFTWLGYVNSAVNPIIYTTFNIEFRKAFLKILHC
Serotonin 4 (5-HT4) receptor, sequence (Q6Q253 whole entry): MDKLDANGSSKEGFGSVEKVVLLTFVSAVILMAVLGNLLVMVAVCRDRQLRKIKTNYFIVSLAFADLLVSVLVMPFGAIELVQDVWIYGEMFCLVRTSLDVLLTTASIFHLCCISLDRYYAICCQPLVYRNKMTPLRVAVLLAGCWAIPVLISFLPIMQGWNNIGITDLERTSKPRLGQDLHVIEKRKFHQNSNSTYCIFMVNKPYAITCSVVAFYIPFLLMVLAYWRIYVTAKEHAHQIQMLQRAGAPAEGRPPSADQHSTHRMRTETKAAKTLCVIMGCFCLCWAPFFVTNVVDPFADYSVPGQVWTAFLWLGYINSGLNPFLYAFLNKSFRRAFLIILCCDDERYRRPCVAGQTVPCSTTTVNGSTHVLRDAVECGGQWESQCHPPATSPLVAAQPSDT
5-hydroxytryptamine receptor 1B, sequence (P79399 whole entry): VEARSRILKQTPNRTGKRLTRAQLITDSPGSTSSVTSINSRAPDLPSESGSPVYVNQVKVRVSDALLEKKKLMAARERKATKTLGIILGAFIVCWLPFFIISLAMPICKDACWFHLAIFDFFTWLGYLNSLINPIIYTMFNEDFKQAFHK

Turning to `COc1ccccc1N1CCC(CNCC2COc3ccc(Cl)cc3O2)CC1` (centres undefined), the Ki in assay [1] was over 1000 nM; in assay [2], over 1000 nM; in assay [3], over 1000 nM; in assay [4], 13.2 nM; in [5] it was over 1000 nM; in assay [6] it was 22 nM. The molecule further yielded a Ki in assay [8] of over 500 nM. Further, the ED50 in assay [7] came out at 5 mg/kg; in assay [9] it was 188 mg/kg.
